Laboratory results taken from ChEMBL document CHEMBL3297654, “Synthesis, antimicrobial and cytotoxic activities, and structure-activity relationships of gypsogenin derivatives against human cancer cells” (Eur J Med Chem, 2014).
Activity calls are given as the source filed them. No cut-off for these calls is given here.

Experiments:
Micrococcus luteus [1] = experiment: Antimicrobial activity against Micrococcus luteus ATCC 9341 assessed as zone of inhibition at 30 mg for 24 hrs at 30 degC by disk diffusion test; type: functional; settings: ATCC 9341, 24 h, read-out: DIZ
SAOS-2 [2] = experiment: Induction of apoptosis in human Saos2 cells at 20 uM after 48 hrs by Hoechst 33258/propidium iodide staining based phase contrast microscopic analysis; type: functional
Summary of the method: (§1)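 Cells in 48-well plates treated with 0.5, 10, 20 or 40 µM for 24 and 48 h. Values are read at 48 h, 20 µM for test agents and 0.5 µM for controls. Staining is Hoechst 33258/propidium iodide double staining with fluorescence microscopy. Blue nuclei are viable or early-to-mid apoptotic, and pink nuclei are late apoptotic or necrotic. Apoptosis and necrosis are scored from chromatin condensation as % of cells. Cells are grown at 37 °C in 5% CO2 in RPMI, DMEM or McCoy's 5A with 10–15% heat-inactivated FCS.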

HL-60 [3] = experiment: Antiproliferative activity against human HL60 cells after 24 and 72 hrs by MTT assay; type: functional, cell-based
Summary of the method: (§2)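 ATCC human cell lines are kept in RPMI, DMEM or McCoy's 5A with 10–15% heat-inactivated FCS at 37 °C and 5% CO2. They are seeded at 1×10^4–1×10^5 cells/mL in 48-well plates and exposed to 0.5, 10, 20 or 40 µM. Viability is read by MTT (590 nm) at 24 and 72 h. Growth is expressed relative to untreated cells and IC50 is fitted, in triplicate.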

HL-60 [4] = experiment: Induction of apoptosis in human HL60 cells at 20 uM after 48 hrs by Hoechst 33258/propidium iodide staining based phase contrast microscopic analysis; type: functional; summary of the method: as §1
Bacillus subtilis [5] = experiment: Antimicrobial activity against Bacillus subtilis ATCC 6633 assessed as zone of inhibition at 30 uL for 24 hrs at 30 degC by disk diffusion test; type: functional
Summary of the method: (§3)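 Agar well diffusion on Mueller Hinton agar seeded with 0.1 mL broth culture (18–24 h), adjusted to 0.5 McFarland (about 1×10^8 bacteria or 1×10^6 yeast cells/mL). A 6 mm well is filled with 30 µL of compound from a fresh 1000 µg/mL DMSO stock. Plates are held at 30 °C for 24 h and inhibition zone diameter is read in mm.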

Klebsiella pneumoniae = experiment: Antimicrobial activity against Klebsiella pneumoniae ATCC 13882 assessed as zone of inhibition at 30 uL for 24 hrs at 37 degC by disk diffusion test; type: functional, organism-based
Summary of the method: (§4)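 Compound (30 µL of a fresh 1000 µg/mL DMSO stock) goes into a 6 mm well cut in Mueller Hinton agar inoculated with 0.1 mL broth culture adjusted to 0.5 McFarland (about 1×10^8 cells/mL). Plates are incubated 24 h at 37 °C, then zone of inhibition diameter is measured in mm.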

Bacillus cereus [6] = experiment: Antimicrobial activity against Bacillus cereus ATCC 11778 for 24 hrs by microdillution method; type: functional
Summary of the method: (§5)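 Broth microdilution. Compound is dissolved in DMSO (2 mg/mL) and diluted in Mueller Hinton broth as two-fold serial dilutions from 256 to 0.125 µg/mL. Bacteria are pre-grown in nutrient broth at 30 °C, and the final inoculum is about 10^6 cfu/mL. Tests are incubated 37 °C for 24 h. MIC is the lowest concentration giving complete inhibition. Streptomycin is the positive control.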

MCF7 [7] = experiment: Induction of necrosis in human MCF7 cells at 20 uM after 48 hrs by Hoechst 33258/propidium iodide staining based phase contrast microscopic analysis; type: functional; summary of the method: as §1
[8] = Antiproliferative activity against human Saos2 cells after 24 and 72 hrs by MTT assay; type: functional, cell-based; settings: SAOS-2; summary of the method: as §2
Bacillus thuringiensis [9] = experiment: Antimicrobial activity against Bacillus thuringiensis assessed as zone of inhibition at 30 uL for 24 hrs at 30 degC by disk diffusion test; type: functional; summary of the method: as §3
HT-29 [10] = experiment: Antiproliferative activity against human HT-29 cells after 24 and 72 hrs by MTT assay; type: functional, cell-based; summary of the method: as §2
MCF7 [11] = experiment: Induction of apoptosis in human MCF7 cells at 20 uM after 48 hrs by Hoechst 33258/propidium iodide staining based phase contrast microscopic analysis; type: functional; summary of the method: as §1
Salmonella typhimurium = experiment: Antimicrobial activity against Salmonella typhimurium ATCC 14028 assessed as zone of inhibition at 30 uL for 24 hrs at 37 degC by disk diffusion test; type: functional, organism-based; settings: Salmonella enterica subsp. enterica serovar Typhimurium; summary of the method: as §4
Candida tropicalis = experiment: Antimicrobial activity against Candida tropicalis assessed as zone of inhibition at 30 uL for 24 hrs at 30 degC by disk diffusion test; type: functional, organism-based; summary of the method: as §3
Enterococcus faecalis = experiment: Antimicrobial activity against Enterococcus faecalis ATCC 29212 assessed as zone of inhibition at 30 uL for 24 hrs at 37 degC by disk diffusion test; type: functional, organism-based; summary of the method: as §4
MCF7 [12] = experiment: Antiproliferative activity against human MCF7 cells after 24 and 72 hrs by MTT assay; type: functional, cell-based; summary of the method: as §2
SAOS-2 [13] = experiment: Induction of necrosis in human Saos2 cells at 20 uM after 48 hrs by Hoechst 33258/propidium iodide staining based […] microscopic analysis; type: functional; summary of the method: as §1
Micrococcus luteus [14] = experiment: Antimicrobial activity against Micrococcus luteus ATCC 9341 assessed as zone of inhibition at 30 uL for 24 hrs at 30 degC by disk diffusion test; type: functional, organism-based; summary of the method: as §3
HT-29 [15] = experiment: Induction of necrosis in human HT-29 cells at 20 uM after 48 hrs by Hoechst 33258/propidium iodide staining based phase contrast microscopic analysis; type: functional; summary of the method: as §1
Escherichia coli = experiment: Antimicrobial activity against Escherichia coli ATCC 25922 assessed as zone of inhibition at 30 uL for 24 hrs at 37 degC by disk diffusion test; type: functional, organism-based; summary of the method: as §4
HeLa [16] = experiment: Induction of apoptosis in human HeLa cells at 20 uM after 48 hrs by Hoechst 33258/propidium iodide staining based phase contrast microscopic analysis; type: functional; summary of the method: as §1
Nakaseomyces glabratus = experiment: Antimicrobial activity against Candida glabrata assessed as zone of inhibition at 30 uL for 24 hrs at 30 degC by disk diffusion test; type: functional, organism-based; summary of the method: as §3
Caco-2 [17] = experiment: Antiproliferative activity against human Caco2 cells after 24 and 72 hrs by MTT assay; type: functional, cell-based; summary of the method: as §2
Pseudomonas aeruginosa = experiment: Antimicrobial activity against Pseudomonas aeruginosa ATCC 35032 assessed as zone of inhibition at 30 uL for 24 hrs at 37 degC by disk diffusion test; type: functional, organism-based; summary of the method: as §4
[18] = system: Staphylococcus epidermidis; experiment: Antimicrobial activity against Staphylococcus epidermidis ATCC 12228 assessed as zone of inhibition at 30 uL for 24 hrs at 37 degC by disk diffusion test; type: functional, organism-based; summary of the method: as §4
HeLa [19] = experiment: Induction of necrosis in human HeLa cells at 20 uM after 48 hrs by Hoechst 33258/propidium iodide staining based phase contrast microscopic analysis; type: functional; summary of the method: as §1
HT-29 [20] = experiment: Induction of apoptosis in human HT-29 cells at 20 uM after 48 hrs by Hoechst 33258/propidium iodide staining based phase contrast microscopic analysis; type: functional; summary of the method: as §1
Caco-2 [21] = experiment: Induction of necrosis in human Caco2 cells at 20 uM after 48 hrs by Hoechst 33258/propidium iodide staining based phase contrast microscopic analysis; type: functional; summary of the method: as §1
Cyberlindnera jadinii = experiment: Antimicrobial activity against Candida utilis ATCC 9950 assessed as zone of inhibition at 30 uL for 24 hrs at 30 degC by disk diffusion test; type: functional, organism-based; summary of the method: as §3
Proteus vulgaris = experiment: Antimicrobial activity against Proteus vulgaris ATCC 33420 assessed as zone of inhibition at 30 uL for 24 hrs at 37 degC by disk diffusion test; type: functional, organism-based; summary of the method: as §4
Candida albicans = experiment: Antimicrobial activity against Candida albicans ATCC 10231 assessed as zone of inhibition at 30 uL for 24 hrs at 30 degC by disk diffusion test; type: functional, organism-based; summary of the method: as §3
HeLa [22] = experiment: Antiproliferative activity against human HeLa cells after 24 and 72 hrs by MTT assay; type: functional, cell-based; summary of the method: as §2
HL-60 [23] = experiment: Induction of necrosis in human HL60 cells at 20 uM after 48 hrs by Hoechst 33258/propidium iodide staining based phase contrast microscopic analysis; type: functional; summary of the method: as §1
Saccharomyces cerevisiae = experiment: Antimicrobial activity against Saccharomyces cerevisiae ATCC 9763 assessed as zone of inhibition at 30 uL for 24 hrs at 30 degC by disk diffusion test; type: functional, organism-based; summary of the method: as §3
Staphylococcus aureus = experiment: Antimicrobial activity against Staphylococcus aureus ATCC 25923 assessed as zone of inhibition at 30 uL for 24 hrs at 37 degC by disk diffusion test; type: functional, organism-based; summary of the method: as §4
Caco-2 [24] = experiment: Induction of apoptosis in human Caco2 cells at 20 uM after 48 hrs by Hoechst 33258/propidium iodide staining based phase contrast microscopic analysis; type: functional; summary of the method: as §1
Bacillus cereus [25] = experiment: Antimicrobial activity against Bacillus cereus ATCC 11778 assessed as zone of inhibition at 30 uL for 24 hrs at 30 degC by disk diffusion test; type: functional; summary of the method: as §3
Bacillus subtilis [26] = experiment: Antimicrobial activity against Bacillus subtilis ATCC 6633 for 24 hrs by microdillution method; type: functional; summary of the method: as §5
Bacillus thuringiensis [27] = experiment: Antimicrobial activity against Bacillus thuringiensis for 24 hrs by microdillution method; type: functional; summary of the method: as §5

CN(C)[C@@H]1C(O)=C(C(N)=O)C(=O)[C@@]2(O)C(O)=C3C(=O)c4c(O)cccc4[C@@](C)(O)[C@H]3C[C@@H]12 [TETRACYCLINE]
zone of inhibition at 30000 µg/disc (Micrococcus luteus [1]): 26 mm

CC1(C)CC[C@]2(C(=O)OCc3ccccc3)CC[C@]3(C)C(=CC[C@@H]4[C@@]5(C)CC[C@H](O)[C@@](C)(C=O)[C@@H]5CC[C@]43C)[C@@H]2C1
Activity (SAOS-2 [2]): 9% | IC50 (HL-60 [3]): 8.14 µM | Activity (HL-60 [4]): 6% | diameter of the inhibition zone (DIZ) (Bacillus subtilis [5]): inactive | diameter of the inhibition zone (DIZ) (Klebsiella pneumoniae): inactive | MIC (Bacillus cereus [6]): inactive | Activity (MCF7 [7]): 57% | IC50 [8]: 12.7 µM | diameter of the inhibition zone (DIZ) (Bacillus thuringiensis [9]): inactive | IC50 (HT-29 [10]): 8.51 µM | Activity (MCF7 [11]): 4% | diameter of the inhibition zone (DIZ) (Salmonella typhimurium): inactive | diameter of the inhibition zone (DIZ) (Candida tropicalis): inactive | diameter of the inhibition zone (DIZ) (Enterococcus faecalis): inactive | IC50 (MCF7 [12]): 5.15 µM | Activity (SAOS-2 [13]): 30% | diameter of the inhibition zone (DIZ) (Micrococcus luteus [14]): inactive | Activity (HT-29 [15]): 22% | diameter of the inhibition zone (DIZ) (Escherichia coli): inactive | Activity (HeLa [16]): 4% | diameter of the inhibition zone (DIZ) (Nakaseomyces glabratus): inactive | IC50 (Caco-2 [17]): 11.1 µM | diameter of the inhibition zone (DIZ) (Pseudomonas aeruginosa): inactive | diameter of the inhibition zone (DIZ) [18]: inactive | Activity (HeLa [19]): 45% | Activity (HT-29 [20]): 1% | Activity (Caco-2 [21]): 15% | diameter of the inhibition zone (DIZ) (Cyberlindnera jadinii): inactive | diameter of the inhibition zone (DIZ) (Proteus vulgaris): inactive | diameter of the inhibition zone (DIZ) (Candida albicans): inactive | IC50 (HeLa [22]): 74.2 µM | Activity (HL-60 [23]): 48% | diameter of the inhibition zone (DIZ) (Saccharomyces cerevisiae): inactive | diameter of the inhibition zone (DIZ) (Staphylococcus aureus): inactive | Activity (Caco-2 [24]): 1% | diameter of the inhibition zone (DIZ) (Bacillus cereus [25]): inactive | MIC (Bacillus subtilis [26]): inactive | MIC (Bacillus thuringiensis [27]): inactive
